# Assay results reported in ChEMBL document CHEMBL4052583, “A Potent, Selective, and Orally Bioavailable HCV NS5A Inhibitor for Treatment of Hepatitis C Virus: (S)-1-((R)-2-(Cyclopropanecarboxamido)-2-phenylacetyl)-N-(4-phenylthiazol-2-yl)pyrrolidine-2-carboxamide” (J Med Chem, 2017).
# What was measured:
# [1] = Clearance in Sprague-Dawley rat at 1 mg/kg, iv after 1 to 24 hrs by HPLC-MS/MS method; type: ADME, organism-based; conditions: in vivo
# Method in brief: (§1)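 Rats received a single intravenous dose of 1 mg/kg. Clearance (mL/min/kg), steady-state volume of distribution (L/kg), half-life (h) and AUC (ng/mL×h) were reported as mean ± spread.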
# [2] = Volume of distribution at steady state in Sprague-Dawley rat at 1 mg/kg, iv after 1 to 24 hrs by HPLC-MS/MS method; type: ADME, organism-based; conditions: in vivo, read-out: Vdss; method in brief: as §1
# [3] = Inhibition of NS5A in HCV genotype 1b Ava5 infected in human HuH7 cells containing Ava5-EG(D4AB)SEAP subgenomic replicons assessed as reduction in viral replicon growth incubated for 1 day by Phospha-light assay method; type: cell-based, Hepatitis C virus subtype 1b; conditions: Hepatitis C virus, Ava5, 24 h
# [4] = Cytotoxic activity against human HuH7 cells containing HCV subgenomic replicons Ava5-EG(D4AB)SEAP by MTS assay; type: cell-based, Huh-7
# [5] = Half life in Sprague-Dawley rat at 1 mg/kg, iv after 1 to 24 hrs by HPLC-MS/MS method; type: ADME, organism-based; conditions: in vivo; method in brief: as §1
# [6] = AUC in Sprague-Dawley rat at 1 mg/kg, iv after 1 to 24 hrs by HPLC-MS/MS method; type: ADME, organism-based; conditions: in vivo; method in brief: as §1
# [7] = Cmax in Sprague-Dawley rat at 5 mg/kg, po after 1 to 24 hrs by HPLC-MS/MS method; type: ADME, organism-based; design: dose 5 mg/kg, route oral; conditions: in vivo
# Method in brief: (§2)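 Rats were dosed orally at 5 mg/kg. Tmax (h), Cmax (ng/mL), AUC (ng/mL×h) and oral bioavailability F (%) were reported.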
# [8] = Tmax in Sprague-Dawley rat at 5 mg/kg, po after 1 to 24 hrs by HPLC-MS/MS method; type: ADME, organism-based; conditions: in vivo; method in brief: as §2
# [9] = Half life in Sprague-Dawley rat at 5 mg/kg, po after 1 to 24 hrs by HPLC-MS/MS method; type: ADME, organism-based; conditions: in vivo
# [10] = AUC in Sprague-Dawley rat at 5 mg/kg, po after 1 to 24 hrs by HPLC-MS/MS method; type: ADME, organism-based; conditions: in vivo; method in brief: as §2
# [11] = Oral bioavailability in Sprague-Dawley rat at 5 mg/kg after 1 to 24 hrs by HPLC-MS/MS method; type: ADME, organism-based; conditions: in vivo; method in brief: as §2
# [12] = Selectivity index, ratio of CC50 for cytotoxic activity against human HuH7 cells containing HCV subgenomic replicons Ava5-EG(D4AB)SEAP to IC50 for inhibition of NS5A in HCV genotype 1b Ava5 infected in human HuH7 cells containing Ava5-EG(D4AB)SEAP subgenomic replicons
compound,measurement,setting,value
O=C(N[C@@H](C(=O)N1CCC[C@H]1C(=O)Nc1nc(-c2ccccc2)cs1)c1ccccc1)c1ccncc1,clearance,[1],62.2 mL/min/kg
same,Vd,[2],1.8 L/kg
same,EC50,[3],3.8 nM
same,CC50,[4],> 50000 nM
same,half-life,[5],0.5 h
same,AUC,[6],296 ng·h/mL
same,Cmax,[7],58.3 ng/mL
same,Tmax,[8],0.7 h
same,half-life,[9],4.5 h
same,AUC,[10],125 ng·h/mL
same,bioavailability,[11],10.1%
O=C(Nc1nccs1)[C@@H]1CCCN1C(=O)[C@H](NC(=O)N1CCOCC1)c1ccccc1,EC50,[3],9650 nM
same,CC50,[4],> 50000 nM
C[C@@H](NC(=O)N1CCOCC1)C(=O)N1CCC[C@H]1C(=O)Nc1nc(-c2ccccc2)cs1,EC50,[3],1310 nM
same,CC50,[4],> 50000 nM
O=C(N[C@@H](C(=O)N1CCC[C@H]1C(=O)Nc1nc(-c2ccccc2)cs1)c1ccccc1)C1CCCC1,EC50,[3],13 nM
same,CC50,[4],> 50000 nM
CC(=O)N[C@@H](C(=O)N1CCC[C@H]1C(=O)Nc1nc(-c2ccccc2)cs1)c1ccccc1,EC50,[3],16 nM
same,CC50,[4],> 50000 nM
O=C(NC1CC1)N[C@@H](C(=O)N1CCC[C@H]1C(=O)Nc1nc(-c2ccccc2)cs1)c1ccccc1,EC50,[3],3.5 nM
same,CC50,[4],> 50000 nM
O=C(Nc1nc(-c2ccccc2)cs1)[C@@H]1CCCN1C(=O)[C@H](NC(=S)Nc1ccccc1)c1ccccc1,EC50,[3],46 nM
same,CC50,[4],> 50000 nM
O=C(NC1CCCCC1)N[C@@H](C(=O)N1CCC[C@H]1C(=O)Nc1nc(-c2ccccc2)cs1)c1ccccc1,EC50,[3],3.3 nM
same,CC50,[4],> 50000 nM
O=C(Nc1nc(-c2ccccc2)cs1)[C@@H]1CCCN1C(=O)[C@H](NC(=S)NC1CCCCC1)c1ccccc1,EC50,[3],3.2 nM
same,CC50,[4],> 50000 nM
CC[C@@H](NC(=O)N1CCOCC1)C(=O)N1CCC[C@H]1C(=O)Nc1nc(-c2ccccc2)cs1,EC50,[3],1630 nM
same,CC50,[4],> 50000 nM
CCN(CC)C(=O)N[C@@H](C(=O)N1CCC[C@H]1C(=O)Nc1nc(-c2ccccc2)cs1)c1ccccc1,EC50,[3],18 nM
same,CC50,[4],> 50000 nM
O=C(N[C@@H](C(=O)N1CCC[C@H]1c1ncc(-c2ccccc2)s1)c1ccccc1)N1CCOCC1,EC50,[3],2970 nM
same,CC50,[4],> 50000 nM
O=C(Nc1ccccn1)N[C@@H](C(=O)N1CCC[C@H]1C(=O)Nc1nc(-c2ccccc2)cs1)c1ccccc1,EC50,[3],30 nM
same,CC50,[4],> 50000 nM
O=C(N[C@@H](C(=O)N1CCC[C@H]1C(=O)Nc1nc(-c2ccccc2)cs1)c1ccccc1)c1ccccc1,clearance,[1],44.8 mL/min/kg
same,Vd,[2],4.2 L/kg
same,EC50,[3],15 nM
same,CC50,[4],> 50000 nM
same,half-life,[5],2.3 h
same,AUC,[6],367 ng·h/mL
same,Cmax,[7],109 ng/mL
same,Tmax,[8],2.3 h
same,half-life,[9],2.7 h
same,AUC,[10],588 ng·h/mL
same,bioavailability,[11],31%
CC(C)[C@@H](NC(=O)N1CCOCC1)C(=O)N1CCC[C@H]1C(=O)Nc1nc(-c2ccccc2)cs1,EC50,[3],990 nM
same,CC50,[4],> 50000 nM
CC(C)(C)c1csc(NC(=O)[C@@H]2CCCN2C(=O)[C@H](NC(=O)N2CCOCC2)c2ccccc2)n1,EC50,[3],21 nM
same,CC50,[4],> 50000 nM
O=C(Nc1ccccc1)N[C@@H](C(=O)N1CCC[C@H]1C(=O)Nc1nc(-c2ccccc2)cs1)c1ccccc1,EC50,[3],2.3 nM
same,CC50,[4],> 50000 nM
O=C(Nc1nc(-c2ccccc2)cs1)[C@@H]1CCCN1C(=O)[C@H](NC(=S)NC1CC1)c1ccccc1,EC50,[3],34 nM
same,CC50,[4],> 50000 nM
CC(C)C(=O)N[C@@H](C(=O)N1CCC[C@H]1C(=O)Nc1nc(-c2ccccc2)cs1)c1ccccc1,EC50,[3],36 nM
same,CC50,[4],> 50000 nM
O=C(Nc1nc(-c2ccccc2)cs1)[C@@H]1CCCN1C(=O)[C@H](NC(=O)N1CCCC1)c1ccccc1,clearance,[1],55.1 mL/min/kg
same,Vd,[2],1.1 L/kg
same,EC50,[3],3.1 nM
same,CC50,[4],> 50000 nM
same,half-life,[5],0.5 h
same,AUC,[6],311 ng·h/mL
same,Cmax,[7],63.9 ng/mL
same,Tmax,[8],2.8 h
same,half-life,[9],2.4 h
same,AUC,[10],288 ng·h/mL
same,bioavailability,[11],20.4%
O=C(N[C@@H](C(=O)N1CCC[C@H]1c1nc(-c2ccccc2)no1)c1ccccc1)N1CCOCC1,EC50,[3],> 50000 nM
same,CC50,[4],> 50000 nM
O=C(Nc1cccnc1)N[C@@H](C(=O)N1CCC[C@H]1C(=O)Nc1nc(-c2ccccc2)cs1)c1ccccc1,EC50,[3],1.9 nM
same,CC50,[4],> 50000 nM
O=C(N[C@@H](C(=O)N1CCC[C@H]1C(=O)Nc1nc(-c2ccccc2)cs1)c1ccccc1)c1cccnc1,EC50,[3],13 nM
same,CC50,[4],> 50000 nM
O=C(Nc1nc(-c2ccccc2)cs1)[C@@H]1CCCN1C(=O)[C@H](NC(=O)N1CCOCC1)c1ccccc1,clearance,[1],38.4 mL/min/kg
same,Vd,[2],1.04 L/kg
same,EC50,[3],0.92 nM
same,CC50,[4],> 50000 nM
same,half-life,[5],0.46 h
same,AUC,[6],436 ng·h/mL
same,Cmax,[7],247 ng/mL
same,Tmax,[8],0.8 h
same,half-life,[9],1.6 h
same,AUC,[10],404 ng·h/mL
same,bioavailability,[11],18.7%
O=C(N[C@@H](C(=O)N1CCC[C@H]1C(=O)Nc1nc(-c2ccccc2)cs1)c1ccccc1)C1CC1,clearance,[1],27.1 mL/min/kg
same,Vd,[2],1.32 L/kg
same,EC50,[3],4.6 nM
same,CC50,[4],> 50000 nM
same,Ratio CC50/EC50,[12],>10000
same,half-life,[5],1.3 h
same,AUC,[6],635 ng·h/mL
same,Cmax,[7],260 ng/mL
same,Tmax,[8],0.8 h
same,half-life,[9],2.8 h
same,AUC,[10],1440 ng·h/mL
same,bioavailability,[11],45%
CCC(=O)N[C@@H](C(=O)N1CCC[C@H]1C(=O)Nc1nc(-c2ccccc2)cs1)c1ccccc1,EC50,[3],23 nM
same,CC50,[4],> 50000 nM
CN1CCN(C(=O)N[C@@H](C(=O)N2CCC[C@H]2C(=O)Nc2nc(-c3ccccc3)cs2)c2ccccc2)CC1,EC50,[3],0.85 nM
same,CC50,[4],> 50000 nM
O=C(Nc1nc(-c2ccccc2)cs1)[C@@H]1CCCN1C(=O)[C@H](NC(=S)NC1CCCC1)c1ccccc1,EC50,[3],5.2 nM
same,CC50,[4],> 50000 nM
CN(C)C(=O)N[C@@H](C(=O)N1CCC[C@H]1C(=O)Nc1nc(-c2ccccc2)cs1)c1ccccc1,EC50,[3],11 nM
same,CC50,[4],> 50000 nM
O=C(N[C@@H](C(=O)N1CCC[C@H]1c1nc(-c2ccccc2)cs1)c1ccccc1)N1CCOCC1,EC50,[3],9440 nM
same,CC50,[4],> 50000 nM
O=C(Nc1nc(C2CCCCC2)cs1)[C@@H]1CCCN1C(=O)[C@H](NC(=O)N1CCOCC1)c1ccccc1,EC50,[3],6 nM
same,CC50,[4],> 50000 nM
O=C(N[C@@H](C(=O)N1CCC[C@H]1C(=O)Nc1nc(-c2ccccc2)cs1)c1ccccc1)C1CCCCC1,EC50,[3],14 nM
same,CC50,[4],> 50000 nM
O=C(Nc1nc(-c2ccccc2)cs1)[C@@H]1CCCN1C(=O)[C@H](NC(=S)Nc1cccnc1)c1ccccc1,EC50,[3],23 nM
same,CC50,[4],> 50000 nM
CC(C)(C)[C@@H](NC(=O)N1CCOCC1)C(=O)N1CCC[C@H]1C(=O)Nc1nc(-c2ccccc2)cs1,EC50,[3],7060 nM
same,CC50,[4],> 50000 nM
O=C(NC1CCCC1)N[C@@H](C(=O)N1CCC[C@H]1C(=O)Nc1nc(-c2ccccc2)cs1)c1ccccc1,EC50,[3],13 nM
same,CC50,[4],> 50000 nM
Cc1csc(NC(=O)[C@@H]2CCCN2C(=O)[C@H](NC(=O)N2CCOCC2)c2ccccc2)n1,EC50,[3],400 nM
same,CC50,[4],> 50000 nM
O=C(Nc1ccncc1)N[C@@H](C(=O)N1CCC[C@H]1C(=O)Nc1nc(-c2ccccc2)cs1)c1ccccc1,EC50,[3],22 nM
same,CC50,[4],> 50000 nM
O=C(Nc1nc(-c2ccccc2)cs1)[C@@H]1CCCN1C(=O)[C@H](NC(=O)N1CCCCC1)c1ccccc1,EC50,[3],3.1 nM
same,CC50,[4],> 50000 nM
O=C(N[C@@H](C(=O)N1CCC[C@H]1c1ncc(-c2ccccc2)[nH]1)c1ccccc1)N1CCOCC1,EC50,[3],98 nM
same,CC50,[4],> 50000 nM
O=C(N[C@@H](C(=O)N1CCC[C@H]1C(=O)Nc1nc(-c2ccccc2)cs1)c1ccccc1)c1ccccn1,EC50,[3],22 nM
same,CC50,[4],> 50000 nM
CCC[C@@H](NC(=O)N1CCOCC1)C(=O)N1CCC[C@H]1C(=O)Nc1nc(-c2ccccc2)cs1,EC50,[3],270 nM
same,CC50,[4],> 50000 nM
O=C(NC1CCCCCC1)N[C@@H](C(=O)N1CCC[C@H]1C(=O)Nc1nc(-c2ccccc2)cs1)c1ccccc1,EC50,[3],3.8 nM
same,CC50,[4],> 50000 nM
CC(C)(C)C(=O)N[C@@H](C(=O)N1CCC[C@H]1C(=O)Nc1nc(-c2ccccc2)cs1)c1ccccc1,EC50,[3],86 nM
same,CC50,[4],> 50000 nM
CCCC(=O)N[C@@H](C(=O)N1CCC[C@H]1C(=O)Nc1nc(-c2ccccc2)cs1)c1ccccc1,EC50,[3],15 nM
same,CC50,[4],> 50000 nM
